The text below walks through data of ChEMBL document CHEMBL1142431, “Benzodioxoles: novel cannabinoid-1 receptor inverse agonists for the treatment of obesity” (J Med Chem, 2008).

Structures are written as SMILES. The source made the active and inactive calls. The rule behind the calls is not given here.

One may read the Ki as the dissociation constant of the complex between target and ligand, obtained from inhibition or displacement. Read a high Ki as weaker binding. As a reminder, the microsomal CLint is the capacity of the preparation to metabolise the compound, expressed as a volume cleared per time. Read a high microsomal CLint as faster metabolism. Usually EC50 stands for the midpoint of the concentration-response curve.

Series [1] concerns Rattus norvegicus. The series is described as follows: Reduction in body fat in po dosed diet-induced obesity Sprague-Dawley rat model. In kind it is functional, organism-based. Summed up: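 Sprague-Dawley rats fed HFD from 3 weeks of age for 10 weeks; high responders (body weight exceeding chow controls by >2 SD) grouped n = 9. After 3 days gavage adaptation, daily oral dosing at 5:00 p.m. for 2 weeks in 7.5% gelatine/0.62% NaCl in water, 2 mL/kg. Fat and lean mass by MRI before and at end of treatment.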

Series [2] has as its target T1, Cannabinoid receptor 1 (Homo sapiens, UniProt P21554). The series is described as follows: biochemical. Format: cell-based, HEK293.
Series [3] in a line: Clearance in human liver microsomes. Format: ADME, Microsome. As to conditions: liver microsomes. The procedure, abridged:
(§1)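 Test compound at 2 µM incubated with liver microsomes (0.5 mg protein/mL) in 50 mM potassium phosphate pH 7.4 at 37 °C. Reaction started with an NADPH-generating system (glucose-6-phosphate 3.2 mM, NADP 2.6 mM, MgCl2 6.5 mM). Six samples over 30 min, quenched in methanol with internal standard, then LC-MS/MS for substrate depletion. CLint taken from the first-order decay, normalized to protein.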
In general terms: Microsomes from liver hold many membrane-bound enzymes, among them those of drug oxidation.

Series [4] in a line: Clearance in rat liver microsomes. Format: ADME, Microsome. Conditions: liver microsomes. The procedure, abridged: as §1
Series [5] relates to Mus musculus. Nature of the series: Reversal of CP-55940-induced hypothermia in NMRI mouse assessed as rectal temperature at 30 mg/kg, ip. In kind it is functional. Summed up: (§2)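 Mice housed eight per group, eight per dose, habituated at least 2 h. Test compound in 0.3% Tween 80 (10 mL/kg) given 90 min before CP 55940 (0.3 mg/kg iv, same vehicle). Body temperature read 20 min before compound, just before CP 55940, and 20 min after it.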

The target in series [6] is T1, Cannabinoid receptor 1. The series is described as follows: Activity at human CB1R expressed in HEK293 cells assessed as intracellular cAMP level. Format: functional, cell-based.
Series [7] addresses Cannabinoid receptor 2 (Homo sapiens, UniProt P34972). Nature of the series: Binding affinity to human CB2R.
Series [8] has as its system Mus musculus. The series is described as follows: Reversal of CP-55940-induced hypothermia in po dosed NMRI mouse assessed as rectal temperature. Conditions: read-out: ID50 (the source's name). In kind it is functional. The procedure, abridged: as §2
For series [9], the system named is Mus musculus. The series is described as follows: Reversal of CP-55940-induced hypothermia in NMRI mouse assessed as rectal temperature at 30 mg/kg, po. In kind it is functional, organism-based. Set-up: dose 30 mg/kg. The procedure, abridged: as §2

T1 sequence (P21554 whole entry): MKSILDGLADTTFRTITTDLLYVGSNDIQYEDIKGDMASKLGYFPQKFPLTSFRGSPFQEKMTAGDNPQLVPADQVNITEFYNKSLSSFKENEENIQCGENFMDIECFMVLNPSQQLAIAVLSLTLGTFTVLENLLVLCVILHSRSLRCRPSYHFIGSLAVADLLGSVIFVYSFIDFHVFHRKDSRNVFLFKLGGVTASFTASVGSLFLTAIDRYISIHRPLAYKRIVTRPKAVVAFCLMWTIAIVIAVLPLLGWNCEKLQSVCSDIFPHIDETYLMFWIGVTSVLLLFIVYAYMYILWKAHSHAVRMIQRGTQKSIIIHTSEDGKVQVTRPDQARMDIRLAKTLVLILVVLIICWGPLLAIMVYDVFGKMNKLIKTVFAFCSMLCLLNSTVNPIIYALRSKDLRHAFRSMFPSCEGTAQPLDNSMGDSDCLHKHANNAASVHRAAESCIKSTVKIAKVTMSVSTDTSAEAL
Cannabinoid receptor 2, sequence (P34972 whole entry): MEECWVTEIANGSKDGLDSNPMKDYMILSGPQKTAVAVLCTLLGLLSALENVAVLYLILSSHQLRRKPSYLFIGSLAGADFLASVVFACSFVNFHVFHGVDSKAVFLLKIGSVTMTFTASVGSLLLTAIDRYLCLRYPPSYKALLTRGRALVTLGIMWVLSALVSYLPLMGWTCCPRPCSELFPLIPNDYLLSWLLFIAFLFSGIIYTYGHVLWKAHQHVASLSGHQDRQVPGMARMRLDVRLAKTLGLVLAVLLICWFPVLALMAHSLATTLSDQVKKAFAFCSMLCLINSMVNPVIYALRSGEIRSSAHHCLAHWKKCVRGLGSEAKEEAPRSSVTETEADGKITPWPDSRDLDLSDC

On to `Cc1c(C(=O)NN2CCCCC2)nn(-c2ccc(Cl)cc2Cl)c1-c1ccc(Cl)cc1`, for which the outcome in series [1] was Active.
In [2], `Cc1cc2c(cc1C(=O)N1CCOCC1)OC(c1ccccc1)(c1ccccc1)O2` had a Ki of 0.509 µM.
On the same count and under the same terms, the value for `Fc1ccc(C2(c3ccc(F)cc3)Oc3cc(F)c(CN4CCOCC4)cc3O2)cc1` was above 1 µM; that for `N#Cc1cc2c(cc1C(=O)N1CCOCC1)OC(c1ccccc1)(c1ccccc1)O2` was 0.277 µM.
`O=S(=O)(c1ccc2c(c1)OC(c1ccccc1)(c1ccccc1)O2)N1CCCCC1` displayed a Ki in series [2] of 0.038 µM. The microsomal CLint in series [3] is 137 µL/min/mg; in series [4], 549 µL/min/mg. For the same compound, the outcome in series [5] was inactive.
Turning to `O=C(c1cc2c(cc1F)OC(c1ccccc1)(c1ccccc1)O2)N1CCOCC1`, the affinity in [2], expressed as Ki, was 0.015 µM. In addition, the EC50 in series [6] came to 0.026 µM. Also, the microsomal CLint came to 33 µL/min/mg in series [3] and 272 µL/min/mg in series [4].
Turning to `O=C(c1cc2c(cc1F)OC(c1ccc(F)cc1F)(c1ccc(F)cc1F)O2)N1CCCCC1`, in series [2], the Ki came out at 0.001 µM. Further, the EC50 in series [6] came out at 0.002 µM. Moreover, the intrinsic clearance (microsomal CLint) in series [3] came to 34 µL/min/mg; in [4], 122 µL/min/mg.
As to `O=S(=O)(c1ccc2c(c1)OC(c1ccccc1)(c1ccccc1)O2)N1CC=C(c2ccc(F)cc2)CC1`, the figures for the Ki in series [2] and in series [7] were 0.013 µM and above 10 µM, respectively. Moreover, the outcome in series [5] was inactive.
Compound `O=C(c1cc2c(cc1F)OC(c1ccccc1F)(c1ccc(Cl)cc1Cl)O2)N1CCOCC1` (stereo unspecified) displayed a Ki in series [2] of 0.004 µM. Moreover, in series [6], the EC50 was 0.002 µM. Moreover, the results for the microsomal CLint in series [3] and in series [4] were 21 µL/min/mg and 123 µL/min/mg, respectively. In addition, the ED50 in series [8] turned out to be 6 mg/kg.
Take `O=C(c1cc2c(cc1F)OC(c1ccc(F)cc1)(c1ccc(Cl)cc1Cl)O2)N1CCCCC1` (stereo unspecified): affinity in series [2] was put at a Ki of 0.004 µM. Moreover, the EC50 in series [6] is 0.005 µM. In addition, the microsomal CLint in series [3] was determined as 31 µL/min/mg; in series [4] it was 89 µL/min/mg.
For `O=C(c1cc2c(cc1F)OC(c1ccccc1)(c1ccccc1)O2)N1CCCCC1`, the Ki in [2] is 0.011 µM. In series [6], the EC50 was found to be 0.0012 µM. Moreover, the results for the microsomal CLint in series [3] and in series [4] were 50 µL/min/mg and 486 µL/min/mg, respectively.
Compound `O=C(c1cc2c(cc1F)OC(c1ccc(F)cc1F)(c1ccc(F)cc1F)O2)N1CCC(F)(F)CC1` registered a Ki in [2] of 0.006 µM. Further, the EC50 in [6] is 0.002 µM. Moreover, the microsomal CLint amounted to 17 µL/min/mg in [3] and 5 µL/min/mg in series [4].
Regarding `COc1ccc(C2(c3ccc(Cl)cc3Cl)Oc3cc(F)c(C(=O)N4CCCCC4)cc3O2)cc1` (stereo unspecified), the Ki in [2] was determined as 0.002 µM. Moreover, in [6], the EC50 is 0.005 µM. In addition, the figures for the microsomal CLint in [3] and in series [4] were 34 µL/min/mg and 88 µL/min/mg, respectively. In addition, the ED50 in series [8] was 8 mg/kg.
In series [2], `O=C(c1ccc2c(c1)OC(c1ccccc1)(c1ccccc1)O2)N1CCOCC1` yielded an inhibition constant Ki of 0.05 µM. In addition, the EC50 in [6] was 0.784 µM.
Compound `O=C(c1cc2c(cc1F)OC(c1ccc(F)cc1F)(c1ccc(F)cc1F)O2)N1CCOCC1` came in with a Ki in series [2] of 0.007 µM. Moreover, the EC50 in [6] was 0.004 µM. The microsomal CLint in series [3] came out at 96 µL/min/mg; in [4], 30 µL/min/mg. Also, in series [8], the ED50 is 8 mg/kg.
For `O=C(c1cc2c(cc1F)OC(c1ccc(F)cc1)(c1ccc(F)cc1)O2)N1CCOCC1`, in series [2], the affinity corresponds to a Ki of 0.018 µM.
Still for that read-out and setting: the value for `O=C(CC(c1ccccc1)c1ccccc1)N1CC=C(c2ccc(Cl)cc2)CC1` was 1.5 µM; that for `CCCCCn1cc(C(=O)c2ccc3ccccc3c2)c2ccc(S(C)(=O)=O)cc21` was 0.11 µM.
Still for that read-out and setting: the figure for `O=C(c1cc2c(cc1Br)OC(c1ccccc1)(c1ccccc1)O2)N1CCOCC1` is 0.873 µM.
`O=S(=O)(c1cc2c(cc1F)OC(c1ccc(F)cc1F)(c1ccc(F)cc1F)O2)N1CCC(F)(F)CC1`: the result in series [9] and in [5] was inactive. In series [2], this compound displayed a Ki of 0.003 µM. Besides, in series [6], the EC50 worked out at 0.003 µM. Also, the microsomal CLint in [3] stood at 271 µL/min/mg; in series [4], 287 µL/min/mg.
`O=C(c1cc2c(cc1F)OC(c1ccc(F)cc1)(c1ccc(Cl)cc1Cl)O2)N1CCOCC1` (stereo unspecified) showed a Ki in [2] of 0.004 µM. Besides, the EC50 in series [6] came out at 0.011 µM. Moreover, the microsomal CLint was 10 µL/min/mg in series [3] and 22 µL/min/mg in series [4]. The ED50 in [8] came to 5 mg/kg.
Regarding `O=C(c1cc2c(cc1F)OC(c1ccc(F)cc1)(c1ccc(F)cc1)O2)N1CCCCC1`, the Ki in [2] worked out at 0.007 µM. The EC50 in series [6] stood at 0.072 µM. The microsomal CLint in series [3] turned out to be 48 µL/min/mg; in [4] it was 81 µL/min/mg.
`O=C(c1cc2c(cc1F)O[C@@](c1ccc(F)cc1)(c1ccc(Cl)cc1Cl)O2)N1CCOCC1` returned a Ki in series [2] of 0.035 µM.
Turning to `O=C(c1ccc2c(c1)OC(c1ccccc1)(c1ccccc1)O2)N1CCCCC1`, the Ki in series [2] is 0.028 µM. Besides, the figures for the microsomal CLint in series [3] and in series [4] were 53 µL/min/mg and 673 µL/min/mg, respectively. In [5], the outcome was inactive.
For `O=C(c1ccc2c(c1)OC(c1ccc(F)cc1)(c1ccc(Cl)cc1Cl)O2)N1CCOCC1` (stereo unspecified), in series [2], the affinity corresponds to a Ki of 0.03 µM. Also, the EC50 in series [6] stood at 0.156 µM. For the same compound, the microsomal CLint in [3] is 19 µL/min/mg; in [4] it was 4 µL/min/mg.
In series [2], `O=C(c1cc2c(cn1)OC(c1ccccc1)(c1ccccc1)O2)N1CCCCC1` registered a Ki of 0.013 µM.
As for `O=S(=O)(c1cc2c(cc1F)OC(c1ccc(F)cc1F)(c1ccc(F)cc1F)O2)N1CCOCC1`, the outcome in series [9] and in [5] was inactive. Also, the Ki in series [2] is 0.025 µM. Besides, in series [6], the EC50 was 0.011 µM. Moreover, the microsomal CLint was found to be 102 µL/min/mg in series [3] and 149 µL/min/mg in series [4].
Regarding `O=C(c1cc2c(cc1Cl)OC(c1ccccc1)(c1ccccc1)O2)N1CCOCC1`, the Ki in series [2] was 0.216 µM. The microsomal CLint in series [3] was found to be 44 µL/min/mg; in series [4] it was 388 µL/min/mg.
The compound `O=S(=O)(c1cc2c(cc1F)OC(c1ccc(F)cc1)(c1ccc(Cl)cc1Cl)O2)N1CCOCC1` (stereo unspecified) displayed a Ki in series [2] of 0.009 µM. The EC50 in series [6] is 0.003 µM. Also, the microsomal CLint in [3] is 20 µL/min/mg; in series [4], 53 µL/min/mg. For the same compound, the ED50 in series [8] is 16 mg/kg.
